Test results as given in paper PMC10546487 (Journal of medicinal chemistry, 2022).
Like-named read-outs stand apart in the source and are kept apart here.

Columns and labels:
MOR [1] = target: T1, MOR (Mus musculus, UniProt P42866); assay: Radioligand competition binding assay, MOR; details: ratio of Ki values DOR/MOR
DOR [2] = target: T2, DOR (Mus musculus, UniProt P32300); assay: Radioligand competition binding assay, DOR
KOR [3] = target: T3, KOR (Mus musculus, UniProt P33534); assay: KOR [35S]GTPγS functional assay; format: biochemical
T3 sequence (P33534 whole entry): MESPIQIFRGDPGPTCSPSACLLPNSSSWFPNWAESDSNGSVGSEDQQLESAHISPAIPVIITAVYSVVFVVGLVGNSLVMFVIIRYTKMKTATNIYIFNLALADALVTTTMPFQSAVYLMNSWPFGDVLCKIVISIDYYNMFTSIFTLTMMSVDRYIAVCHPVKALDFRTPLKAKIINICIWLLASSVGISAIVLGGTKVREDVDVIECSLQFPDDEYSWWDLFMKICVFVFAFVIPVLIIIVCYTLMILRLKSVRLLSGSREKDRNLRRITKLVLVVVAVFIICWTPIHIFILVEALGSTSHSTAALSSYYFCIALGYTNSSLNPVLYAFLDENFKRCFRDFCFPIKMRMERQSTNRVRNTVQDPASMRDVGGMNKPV

DOR [4] = target: T2, DOR; assay: DOR [35S]GTPγS functional assay; format: biochemical
MOR [5] = target: T1, MOR; assay: Calcium flux assay in Gqi5-transfected MOR-CHO cells; format: cell-based; details: 0.3 nM to 3 μM
Outline: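 Gqi5 cDNA lipofected into MOR-CHO cells, 4 h at 37 °C/5% CO2, then trypsinized, plated at […] and grown to confluence. At 48 h post-transfection, cells loaded 45 min with fluo-4 AM plus probenecid in HBSS–HEPES–Ca–Mg buffer. Test compound (0.3 nM–3 μM) given for agonist activity; Ca2+ read as RFU peak. Triplicate doses; ≥4 repeats.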

mice = assay: Warm-water tail immersion assay; format: in vivo, mouse; details: 10 mg/kg s.c. in the presence of morphine (10 mg/kg)
Outline: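 Male Swiss-Webster mice (23–35 g, 7–8 weeks), n = 5 per group. Single test-compound dose of 10 mg/kg given subcutaneously at time 0. Tail-flick latency measured in water at 56 ± 0.1 °C. Saline served as negative control and morphine as positive control. Response expressed as % maximum possible effect, reported as mean ± SD.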

[6] = Metabolic stability in human liver microsomes; format: in vitro ADME
[7] = Metabolic stability in rat liver microsomes; format: in vitro ADME
morphine-pelleted mice [8] = assay: Opioid withdrawal study in chronic morphine-pelleted mice; format: in vivo, mouse; details: vs 1 mg/kg naloxone
hERG potassium channel = hERG potassium channel (Homo sapiens, UniProt Q12809); assay: hERG automated patch-clamp assay in CHO-K1 cells; details: ratio of hERG IC50 values vs NAN
Chain of hERG potassium channel (Q12809 whole entry): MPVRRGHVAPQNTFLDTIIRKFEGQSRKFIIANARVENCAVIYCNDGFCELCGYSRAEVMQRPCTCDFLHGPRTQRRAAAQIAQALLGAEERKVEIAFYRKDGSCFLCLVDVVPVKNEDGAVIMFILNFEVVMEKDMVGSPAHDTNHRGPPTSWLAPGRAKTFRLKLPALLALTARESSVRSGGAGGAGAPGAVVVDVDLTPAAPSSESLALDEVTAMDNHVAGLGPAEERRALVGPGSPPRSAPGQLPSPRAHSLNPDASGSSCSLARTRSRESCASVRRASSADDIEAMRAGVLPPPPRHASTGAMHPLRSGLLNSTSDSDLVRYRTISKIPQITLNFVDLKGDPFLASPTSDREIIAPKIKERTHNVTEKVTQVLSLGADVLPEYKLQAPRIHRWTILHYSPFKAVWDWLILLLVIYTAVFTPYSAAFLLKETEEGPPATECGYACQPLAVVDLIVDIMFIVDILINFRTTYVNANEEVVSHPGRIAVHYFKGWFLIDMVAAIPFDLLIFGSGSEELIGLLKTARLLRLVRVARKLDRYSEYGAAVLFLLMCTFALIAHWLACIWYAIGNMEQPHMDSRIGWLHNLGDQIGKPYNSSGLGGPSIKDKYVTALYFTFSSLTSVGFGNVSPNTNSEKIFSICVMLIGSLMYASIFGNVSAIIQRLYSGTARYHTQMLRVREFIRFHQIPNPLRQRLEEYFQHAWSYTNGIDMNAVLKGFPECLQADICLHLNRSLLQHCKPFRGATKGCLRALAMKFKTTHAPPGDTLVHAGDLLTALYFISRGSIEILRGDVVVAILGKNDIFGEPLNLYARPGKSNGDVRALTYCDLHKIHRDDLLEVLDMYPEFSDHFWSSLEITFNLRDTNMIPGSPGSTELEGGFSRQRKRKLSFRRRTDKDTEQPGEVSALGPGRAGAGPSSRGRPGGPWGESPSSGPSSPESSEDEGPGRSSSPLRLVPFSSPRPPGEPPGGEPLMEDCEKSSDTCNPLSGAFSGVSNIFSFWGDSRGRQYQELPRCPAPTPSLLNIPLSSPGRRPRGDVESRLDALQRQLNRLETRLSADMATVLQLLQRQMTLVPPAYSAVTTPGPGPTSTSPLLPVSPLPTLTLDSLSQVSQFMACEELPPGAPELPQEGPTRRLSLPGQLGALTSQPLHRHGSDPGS

KOR [9] = target: T3, KOR; details: [35S]GTPγS; cited from earlier work
DOR [10] = target: T2, DOR; details: [35S]GTPγS; cited from earlier work
morphine-pelleted mice [11] = details: 50 mg/kg; cited from earlier work

T2 sequence (P32300 whole entry): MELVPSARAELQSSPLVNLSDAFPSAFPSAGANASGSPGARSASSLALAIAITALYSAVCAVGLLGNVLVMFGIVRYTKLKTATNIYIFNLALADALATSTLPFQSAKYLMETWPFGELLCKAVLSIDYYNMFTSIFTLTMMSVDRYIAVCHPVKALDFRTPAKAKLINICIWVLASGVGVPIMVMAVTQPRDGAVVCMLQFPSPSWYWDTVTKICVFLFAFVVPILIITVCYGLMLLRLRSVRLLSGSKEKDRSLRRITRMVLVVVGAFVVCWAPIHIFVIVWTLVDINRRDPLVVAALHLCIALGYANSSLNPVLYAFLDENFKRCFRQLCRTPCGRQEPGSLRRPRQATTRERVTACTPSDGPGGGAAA
T1 sequence (P42866 whole entry): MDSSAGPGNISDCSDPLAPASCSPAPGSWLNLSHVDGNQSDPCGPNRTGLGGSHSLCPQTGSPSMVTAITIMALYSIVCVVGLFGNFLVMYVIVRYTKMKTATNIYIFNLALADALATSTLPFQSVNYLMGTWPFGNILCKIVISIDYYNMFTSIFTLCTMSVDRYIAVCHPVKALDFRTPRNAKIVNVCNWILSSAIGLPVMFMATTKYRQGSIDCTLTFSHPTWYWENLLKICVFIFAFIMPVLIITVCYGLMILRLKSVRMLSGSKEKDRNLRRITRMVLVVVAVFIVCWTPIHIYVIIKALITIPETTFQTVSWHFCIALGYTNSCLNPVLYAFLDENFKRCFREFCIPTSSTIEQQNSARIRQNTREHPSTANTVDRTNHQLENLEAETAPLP

Cc1cc2cccc(C(=O)N[C@H]3CC[C@@]4(O)[C@H]5Cc6ccc(O)c7c6[C@@]4(CCN5CC4CC4)[C@H]3O7)c2[nH]1.Cl [Compound 21, 17-Cyclopropylmethyl-3,14β-dihydroxy-4,5α-epoxy-6α-(2-methyl-indole-7-carboxamido)morphinan]
Selectivity δ/μ (MOR [1]): 27.3 | Ki (DOR [2]): 16 ± 1.09 nM | EC50 (KOR [3]; KOR EC50 (nM), mean ± SEM): 6.65 ± 0.78 nM | KOR Emax(% max of U50,488H) (KOR [3]; relative to KOR full agonist U50,488H): 48.28 ± 1.45% | EC50 (DOR [4]; DOR EC50 (nM), mean ± SEM): 4.99 ± 0.21 nM | DOR Emax(% max of SNC80) (DOR [4]; relative to DOR full agonist SNC80): 76.82 ± 4.82% | Agonist activity to increase the intracellular calcium concentration (MOR [5]): no obvious agonist activity | Blockage of the morphine-mediated antinociception (mice): different degrees of inhibition of morphine’s antinociceptive effect | CLint scaled [6]: < 38.5 mL/min/kg | CLint scaled [7]: < 38.5 mL/min/kg | Jumps (morphine-pelleted mice [8]; 40 mg/kg): not significantly different from those at 1 mg/kg naloxone | Paw tremors (morphine-pelleted mice [8]; all doses up to 80 mg/kg): significantly fewer paw tremors | Wet-dog shakes (morphine-pelleted mice [8]; all the doses tested): did not precipitate more wet-dog shakes | Improvement of hERG profile in comparison to NAN (fold) (hERG potassium channel): seven-fold

O=C(N[C@H]1CC[C@@]2(O)[C@H]3Cc4ccc(O)c5c4[C@@]2(CCN3CC2CC2)[C@H]1O5)c1cccc2cc[nH]c12 [NAN, 17-cyclopropylmethyl-3,14β-dihydroxy-4,5α-epoxy-6α-(indole-7-carboxamido)morphinan]
KOR Emax(% max of U50,488H) (KOR [9]): 73.90 ± 3.69% | DOR Emax(% max of SNC80) (DOR [10]): 26.67 ± 1.17% | Paw tremors (morphine-pelleted mice [11]): seemingly more paw tremors | Wet-dog shakes and jumps (morphine-pelleted mice [11]): did not induce significant wet-dog shakes and jumps
